# Compound activity: PubChem, Johns Hopkins Ion Channel Center
# A selection: hits, their analogues and other compounds. The true share with any hit is near 3.1%.
# KCNQ1 block: inhibitors of human KCNQ1 potassium channel; P51787; 310,000 tested, 1.3% active; CHO-K1 KCNQ1, FluxOR thallium flux fluorescence; active compounds read high; B-score at 10 µM; AID 2642;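 active = compounds whose thallium flux B-score, printed positive for inhibition, exceeds three library SD while starting fluorescence stays within three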;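 note: channel opened by potassium depolarization with thallium stimulus after 20 min compound exposure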
# Target sequence (P51787 whole entry, looked up): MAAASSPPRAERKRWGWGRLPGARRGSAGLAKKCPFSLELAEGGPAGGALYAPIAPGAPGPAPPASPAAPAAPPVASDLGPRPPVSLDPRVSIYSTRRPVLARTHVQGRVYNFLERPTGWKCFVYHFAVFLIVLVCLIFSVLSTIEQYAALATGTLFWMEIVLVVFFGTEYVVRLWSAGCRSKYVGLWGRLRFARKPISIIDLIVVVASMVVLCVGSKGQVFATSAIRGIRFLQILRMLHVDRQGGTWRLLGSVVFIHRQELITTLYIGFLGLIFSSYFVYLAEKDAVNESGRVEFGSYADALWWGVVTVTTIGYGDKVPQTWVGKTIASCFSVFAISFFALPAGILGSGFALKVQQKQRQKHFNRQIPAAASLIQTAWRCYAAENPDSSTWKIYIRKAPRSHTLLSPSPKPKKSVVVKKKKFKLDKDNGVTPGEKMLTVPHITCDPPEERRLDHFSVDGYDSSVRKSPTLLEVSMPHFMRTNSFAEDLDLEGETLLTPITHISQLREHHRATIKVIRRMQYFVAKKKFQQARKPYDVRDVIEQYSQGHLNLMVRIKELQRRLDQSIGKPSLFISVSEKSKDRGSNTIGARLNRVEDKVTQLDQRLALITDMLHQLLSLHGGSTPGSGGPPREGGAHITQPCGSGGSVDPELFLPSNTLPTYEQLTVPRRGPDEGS
# KCNK9 block: blocks the human KCNK9 two-pore domain potassium channel; HEK293 KCNK9, FluxOR thallium flux fluorescence; active compounds read low; Q9NPC2; 310,000 tested, 1.2% active; B-score at 10 µM;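 active = ratio B-score over 3 SD below the library mean, with starting fluorescence within 5 SD of its mean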;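 note: negative B-score means less thallium flux so channel inhibition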
# KCNQ1 act: human KCNQ1 channel potentiation or activation; P51787; CHO-K1 KCNQ1, thallium flux FluxOR fluorescence; active compounds read high; B-score at 10 µM; 310,000 tested, 0.35% active;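 active = fluorescence ratio B-score, a plate-corrected score, at least three library SD, with initial intensity B-score within 5 SD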
#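 Test system: CHO-K1 cells stably expressing KCNQ1 / Medium: assay buffer / Also added: depolarizing K+/Tl+ stimulus, K2SO4 and Tl2SO4 each 12.5 mM in 5x stock / Incubation: 90 min dye loading and 20 min compound exposure, both at room temperature / Signal: thallium influx via FluxOR fluorescence, kinetic imaging / Evaluation: B score of baseline-normalized fluorescence ratio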
# KCNK3 inh: human KCNK3 channel inhibition, primary screen; CHO-KCNK3 thallium flux, FluxOR fluorescence; active compounds read low; B-score at 10 µM; 340,000 tested, 0.84% active; AID 602410;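 active = B-score under library mean minus 4 SD, starting fluorescence ratio at most library mean plus 5 SD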;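 note: more negative B-score means stronger inhibition of thallium flux through KCNK3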
# hERG protect: compounds protecting human hERG from proarrhythmic drug block | 310,000 tested, 0.51% active | Q12809 | AID 1511 | activation (rescue from dofetilide block), less the hit threshold, % at 10 µM | CHO-hERG, FluxOR thallium flux, dofetilide IC70 present;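 active = activation above the mean of controls blocked by dofetilide plus 5 SD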;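 note: thallium influx through hERG after potassium depolarization seen as dye fluorescence rise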
# Numbers without * were called inactive; i = inactive; / = no result shown.
SMILES,KCNQ1 block,KCNK9 block,KCNQ1 act,KCNK3 inh,hERG protect
Cc1ccccc1OCCSc1nc(N(C)C)nc(N(C)C)n1,i,i,i,i,-10.9
C=CCN1C(=O)/C(=C\C=C2\N(C)c3ccccc3C2(C)C)SC1=S,i,i,i,i,-9.6
CS(=O)(=O)c1ccc(C(=O)OCc2nnc(-c3ccc(Cl)cc3)o2)cc1[N+](=O)[O-],i,i,12*,i,-17.8
COc1ccc(NC(=O)c2csc(Cc3ccc(Cl)cc3)n2)cc1,i,i,i,i,-12.4
Cc1ccc(C)c(NC(=O)CSc2nnc3n2CCCCC3)c1,i,i,i,i,-1.5
Cc1ccc(OCC(=O)Nc2ccc(N3CCN(C(=O)c4ccco4)CC3)cc2)cc1,i,i,i,i,-8.6
Cn1c(C(=O)N2CCCC(C(=O)NCCN3CCOCC3)C2)cc2sccc21 (stereo not drawn),i,i,i,i,7.3*
CC(C(=O)N1CCCC1)N1CCN(c2ccccc2O)CC1 (stereo not drawn),i,i,i,i,11.2*
COC(=O)c1nn(C23CC4CC(CC(C4)C2)C3)c2c1C(=O)N(c1ccc(Br)cc1)C2=O,6*,i,i,i,-10.2
COc1ccc(C)cc1NC(=O)CNC(c1ccccc1)c1ccc(C)cc1 (stereo not drawn),i,-7.56*,i,i,-9.1
CCc1c(C)nc(N2CCN(c3cccc(OC)c3)CC2)[nH]c1=O,i,i,i,i,-2.1
COC(=O)c1nc(-c2ccccc2)oc1N1CCOCC1,i,i,i,i,-2.9
CCN(CC)c1ccc(/C=c2\sc3nc4ccccc4n3c2=O)c(O)c1,9*,i,i,i,-36.1
O=C(NCC(c1ccco1)N1CCc2ccccc2C1)c1cccc([N+](=O)[O-])c1 (stereo not drawn),i,i,i,i,-20.4
CCc1nc(SCC(=O)Nc2ccc(F)cc2F)c2c(=O)n(C)c(=O)n(C)c2n1,i,i,i,i,-4.8
CCCc1[nH]nc2c1C(c1cccc(OC(=O)c3ccco3)c1)C(C#N)=C(N)O2 (stereo not drawn),i,i,i,i,4.6*
CCC(Sc1ncccc1C(=O)Oc1cccc([N+](=O)[O-])c1)C(=O)Nc1ccccc1OC (stereo not drawn),i,-7.89*,i,i,-8.5
COC(=O)c1sccc1NC(=O)CSc1ccccc1NS(=O)(=O)c1ccccc1Cl,i,-7.2*,i,i,-15.0
Cc1cccnc1NC1(C(F)(F)F)N=C(c2ccccc2)NC1=O (stereo not drawn),i,i,i,i,-3.9
CCc1ccc2[nH]c(=O)c(CN(CCCN3CCOCC3)C(=O)Nc3cccc(Cl)c3)cc2c1,6*,i,i,i,-26.0
CC[C@@]1(O)C(=O)OCc2c1cc1n(c2=O)Cc2cc3c(N)cccc3nc2-1,i,i,i,i,-2.9
CCOC(=O)c1sc(N(Cc2ccccc2)C(=O)COC(=O)c2ccccc2O)nc1C,i,-6.74*,i,i,-12.9
CCOc1ccc(NC(=O)CN(C)C(=O)c2c(-c3c(F)cccc3Cl)noc2C)cc1OCC,i,i,8*,i,2.7
CCCSC1=C(C#N)C(c2cccs2)C(C(=O)Nc2ccccc2)=C(C)N1 (stereo not drawn),12*,i,i,i,-14.4
Cc1ccc(-c2csc(=S)[nH]2)cc1,i,i,94*,i,96.5*
SMILES,KCNQ1 block,KCNK9 block,KCNQ1 act,KCNK3 inh,hERG protect
COC(=O)C12CC3CC(C1)CC(n1cnc(Cl)n1)(C3)C2,i,i,i,i,-6.3
Cc1cc(Cl)ccc1OC(C)C(=O)Nc1ccc(S(=O)(=O)N2CCOCC2)cc1 (stereo not drawn),i,i,i,i,-4.5
CCC(=O)Nc1c(C#N)c2nc3ccccc3nc2n1-c1ccc(C)cc1,/,/,/,i,/
O=C(Cc1ccccc1)Nc1ccccc1N1CCN(c2ccccc2)CC1,i,i,i,-8.74*,-9.6
O=C(NCc1nc2ccccc2[nH]1)C1=C[C@@H](C2CCCCC2)C[C@@H](OCc2ccc(CO)cc2)O1,9*,i,i,i,-4.8
CC1CCN(C(=O)c2ccc(NC3=C(Cl)C(=O)N(Cc4ccccc4)C3=O)cc2)CC1,/,/,/,i,/
CCOc1cc(N2CCOCC2)c(OCC)cc1NC(=O)CN1C(=O)C2C3C=CC(C3)C2C1=O (stereo not drawn),i,i,i,i,-6.3
O=C(CCOc1ccccc1)N1CCN(S(=O)(=O)c2cccs2)CC1,i,i,i,i,-9.4
CCC(C)Sc1cccc(-c2nc3cc(C)ccn3c2NCc2ccccc2)c1 (stereo not drawn),8*,i,i,i,-5.5
CCCn1nc(C(=O)OCC(=O)Nc2cccc(OC)c2)c2ccccc2c1=O,i,i,i,i,-10.2
O=C(/C=C/c1ccc(S(=O)(=O)N2CCOCC2)cc1)NCCCn1ccnc1,i,i,i,i,-12.6
CCCCCCC[C@@H](C/C=C/CCC(=O)N(C)C/C(=C/Cl)C/C(=C\C(=O)N1CC(OC)=CC1=O)OC)OC,/,/,/,-8.81*,/
CCCOc1ccc(/C(O)=C2/C(=O)C(=O)N(CCCn3ccnc3)C2c2ccco2)cc1 (stereo not drawn),i,i,i,i,6.8*
COc1ccc(N=C2S/C(=C\c3ccc(OC(C)C(=O)O)c(OC)c3)C(=O)N2CCc2c[nH]c3ccccc23)cc1 (stereo not drawn),11*,i,i,i,-14.2
COc1ccccc1N1CN(S(=O)(=O)c2ccc(C)cc2)c2nc3ccccc3nc21,/,/,/,-9.9*,/
Cn1nnnc1SCC(=O)Nc1cc(S(=O)(=O)N2CCCC2)ccc1Cl,i,i,i,i,-12.8
COc1cc(CNCCc2ccccc2)cc(Cl)c1OCc1ccccc1,7*,i,i,i,-25.9
CCOc1ccc(NC(=O)CN(C)C(=O)c2cn(-c3ccc(F)cc3)nc2-c2cccc(OC)c2)cc1OCC,7*,i,i,i,-12.2
O=C(NN1CCCCCC1)c1ccccc1F,/,/,/,i,/
CNCc1ccccc1Sc1cccc2ccccc12,i,i,8*,i,-13.9
Cc1cc(C)c(O)c(NC(=S)NC(=O)Cc2ccccc2)c1,i,i,i,i,4.8*
CN(C)S(=O)(=O)c1cccc(NC(=O)C2Cc3ccccc3CN2C(=O)c2ccco2)c1 (stereo not drawn),i,i,i,i,-13.2
CC1CCN(C(C(=O)Nc2ccc(C(C)C)cc2)c2ccc3c(c2)OCO3)CC1 (stereo not drawn),i,-8.09*,i,i,-12.0
COc1c2c(c(CCC(=O)O)c3c1C=CC(C)(C)O3)OC(C)(C)C=C2,/,/,/,i,/
